Compounds with a hit are over-represented: about 3.1% of the library has one in this group of screens.
MBD2 DNA inh: blocks human MBD2 binding to methylated DNA | AID 686964 | Q9UBB5 | hit rate 0.31% among 370,000 | TR-FRET, MBD2 binding to methylated oligonucleotide | inhibition, % at 4.4 µM; in the data active = inhibition above about 13%
ATG4B inh: inhibitors of human ATG4B cysteine protease. hit rate 0.51% among 340,000. Q9Y4P1. ATG4B cleavage of LC3-PLA2, NBD-HPC fluorescence, 1 h. AID 504462. inhibition, % at 8.33 µM; in the data active = inhibition above about 40%
CSN deneddyl inh: inhibitors of human CSN-mediated cullin deneddylation. inhibition, % at 12.5 µM. hit rate 0.38% among 360,000. AID 651999. Q92905. Purified CSN, SCF-Nedd8-OG deneddylation, fluorescence polarization;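 active = pattern-corrected inhibition above about 35%, with an unprinted fluorescence ratio check between 0.5 and 1.5, limit read from the data, passing the limit was not always enough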;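 also: 0% = enzyme with substrate and 100% = substrate without enzyme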
Target sequence (Q92905 whole entry, looked up, one chain of several): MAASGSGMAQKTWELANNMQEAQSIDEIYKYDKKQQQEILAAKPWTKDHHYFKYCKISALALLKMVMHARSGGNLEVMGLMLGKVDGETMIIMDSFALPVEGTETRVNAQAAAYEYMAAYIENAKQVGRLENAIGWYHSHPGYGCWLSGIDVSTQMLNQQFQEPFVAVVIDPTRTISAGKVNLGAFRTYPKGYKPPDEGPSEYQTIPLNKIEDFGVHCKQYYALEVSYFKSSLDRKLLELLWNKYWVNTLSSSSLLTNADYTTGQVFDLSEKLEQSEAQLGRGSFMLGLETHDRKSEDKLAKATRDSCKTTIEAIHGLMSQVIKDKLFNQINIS
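Test system: purified human Csn5 enzyme expressed in HEK293T cells. Amount: 0.24 nM enzyme. Reagent: SCFSkp2-Nedd8OG substrate at 10 nM final. Schedule: 90 min incubation of compound, enzyme and substrate at room temperature. Detection: fluorescence polarization. Read-out: % inhibition of substrate cleavage by Csn5.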
rCAG RNA binder: molecules binding r(CAG) RNA repeats. r(CAG) RNA repeat, TO-PRO-1 dye displacement fluorescence. hit rate 1.3% among 370,000. AID 651821. inhibition, % at 3 µM;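 active = inhibition above the plate cutoff, the mean of all test compounds on that plate plus 3 SD, cut at about 35% in these data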;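 also: 0% = DMSO alone and 100% = 100 µM mitoxantrone as full dye displacement; higher means more dye released from RNA so lower well fluorescence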
UHRF1 binding: blocks human UHRF1 binding to methylated DNA; UHRF1 binding to methylated oligo, TR-FRET; inhibition, % at 4.4 µM; hit rate 0.75% among 370,000; in the data active = inhibition above about 21%;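 also: UHRF1 SRA domain binding a hemimethylated CpG hairpin DNA probe; 0% = median of test compound wells and 100% = reference inhibitor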
LEDGF integ inh: blocks HIV-1 LEDGF/p75-dependent DNA integration | TR-FRET IN-LEDGF/p75 DNA integration, Eu/Cy5 | AID 743269 | hit rate 0.64% among 370,000 | inhibition, % at 3.7 µM;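 active = inhibition above the screen-wide mean plus 3 SD, cut at about 13% in these data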;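 also: signal is the Cy5 over europium emission ratio at 671 and 618 nm; 0% = plate median of compound wells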
UHRF1 DNA bind: UHRF1 methyl-oligo binding inhibition as MBD2 counter-screen. shares compounds with MBD2 DNA inh. UHRF1 binding to methylated oligonucleotide, TR-FRET. inhibition, % at 4.4 µM. hit rate 25% among 1,000. AID 720530; in the data active = inhibition above about 21%;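 also: UHRF1 SRA domain binding a labeled hemimethylated CpG hairpin DNA; 0% = vehicle only and 100% = reference inhibitor with vehicle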
MBD2 confirm: MBD2-DBD methyl-DNA binding inhibition, TR-FRET confirmation | shares compounds with MBD2 DNA inh | TR-FRET MBD2-DBD binding to methylated oligonucleotide | inhibition, % at 4.4 µM | hit rate 26% among 1,000 | AID 720531
IN multimer act: HIV-1 integrase multimerization activation, counter-screen. hit rate 17% among 2,000. activation, % at 7.7 µM. shares compounds with LEDGF integ inh. TR-FRET HIV-1 integrase multimerization, biochemical; in the data active = activation above about 8.9%
TR-FRET interf: counter-screen for LEDGF/p75 integration inhibitors: TR-FRET optical interference; AID 1053135; TR-FRET optical interference counterscreen, HIV-1 IN multimerization; inhibition, % at 7.7 µM; 2,000 tested, under 10 active; shares compounds with LEDGF integ inh;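 active = inhibition above the mean over all tested compounds plus 3 SD, which no compound reached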;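 also: 0% = integrase with antibodies and DMSO and 100% = antibodies without integrase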
LEDGF integ conf: confirmation of HIV-1 LEDGF/p75-dependent integration inhibitors; shares compounds with LEDGF integ inh; TR-FRET LEDGF/p75-dependent HIV-1 integration, biochemical; inhibition, % at 3.7 µM; hit rate 36% among 2,000; AID 1053136
An asterisk follows results filed as active; i = inactive; · = not tested or not shown. Rule as the data show it, unless noted: active = inhibition above about 14%; inactive = the rest.

SMILES	MBD2 DNA inh	ATG4B inh	CSN deneddyl inh	rCAG RNA binder	UHRF1 binding	LEDGF integ inh	IN multimer act	TR-FRET interf	LEDGF integ conf	others
NCC(O)c1cc(O)c(O)cc1F (stereo not drawn)	14*	-4	9	2	27*	49*	12*	-61	-5	UHRF1 DNA bind=14;MBD2 confirm=4
O=C(O)c1cc(S(=O)(=O)N2CC3CC(C2)c2cccc(=O)n2C3)ccc1F (stereo not drawn)	-1	·	·	1	5	1	·	·	·
CC[N+](C)(CC)CCCCOc1ccc2c(c1)C(=O)c1cc(OCCCC[N+](C)(CC)CC)ccc1-2	17*	-3	92	8	41*	0	·	·	·	UHRF1 DNA bind=49*;MBD2 confirm=31*
CC1=NN(c2ccccc2)C(=O)C1/C=C1\C(=O)NC(=O)N(c2cc(C)cc(C)c2)C1=O (stereo not drawn)	-8	-3	-4	12	-5	5	·	·	·
COc1ccc(-n2c(O)c(/C=C3\C=Nc4ccc(Br)cc43)c(=O)[nH]c2=O)c(OC)c1	28*	13	8	24	-2	-4	·	·	·	UHRF1 DNA bind=8;MBD2 confirm=2
O=C(NCCN1CCC2(CC1)C(=O)NCN2c1ccccc1)c1cccc(F)c1	-2	·	·	2	-2	-5	·	·	·
CC(Cc1ccc(O)cc1)NCC(O)c1ccc(O)c(O)c1 (stereo not drawn)	-7	·	18	30	0	35*	10*	-51	63*
CC(C)(C)c1cc(O)ccc1O	2	·	·	0	-4	-7	·	·	·
Cc1ccc(-c2cc(-c3ccccc3)cc(-c3ccccc3)[n+]2-c2ccccc2)cc1	8	36	-5	7	2	1	·	·	·
COC(=O)C1C(c2ccccc2)CC2CCC1N2C (stereo not drawn)	1	·	·	0	-2	3	·	·	·
CCCCn1c(NC(=O)c2ccc(Br)o2)c(C(=O)OCC)c2nc3ccccc3nc21	-4	28	21	28	4	17*	-1	3	69*
CCc1nc2ccccc2c(=O)n1-c1ccccc1OC	0	1	-3	-2	3	25*	1	-3	-5
Nc1ccc2ccc3cccc[n+]3c2c1	-84	-17	-76	i	-299	-3	·	·	·
O=C1NC(=O)N(c2ccccc2)C(=O)/C1=C\C=C\c1ccccc1	7	-6	1	27	5	0	·	·	·
Cc1ccc(N2C(=O)NC(=O)/C(=C/c3ccoc3)C2=O)cc1	33*	11	88*	24	63*	30*	9.2*	-46	57*	UHRF1 DNA bind=86*;MBD2 confirm=54*
C=CCN1C(=O)/C(=C/c2cc(C)n(-c3ccccn3)c2C)C(=O)NC1=S	-3	8	8	6	1	2	·	·	·
COc1cc(CCN)c(OC)cc1C	-2	·	·	0	0	2	·	·	·
C[C@]12CCC3C(CC[C@H]4C[C@H](N)CC[C@]34C)C1CC[C@H]2O (stereo partly drawn)	-2	16	3	9	1	21*	-3	15	-1
O=C(CF)N(O)c1ccc(C=Cc2ccccc2)cc1	4	-6	-1	6	2	24*	0	-1	-5
COc1ccc(-c2ccc3c(c2)CN(c2cccc(Cl)c2)Cc2cnnn2-3)cc1	11	·	21	9	25*	73*	-1	5	14*
N#Cc1ccc2nc(-c3ccc(CN4CCC(n5nnc6ccccc65)CC4)cc3)c(-c3ccccc3)nc2c1	5	·	·	9	1	-5	·	·	·
C=C1[C@H]2CC[C@H]3[C@]4(C)C[C@H](O[C@@H]5OC(CO)[C@@H](OSOOO)[C@H](OS(=O)(=O)O)[C@H]5OC(=O)CC(C)C)C[C@@H](C(=O)O)[C@H]4CC[C@]3(C2)[C@H]1O (stereo partly drawn)	-7	-13	5	14	3	14*	-2	11	15*
O=C(c1ccc(Cl)cc1)C1CCCN(Cc2ccc3c(c2)OCCO3)C1 (stereo not drawn)	-4	9	6	-6	-1	3	·	·	·
C#C[C@]1(O)CCC2C3CCC4=C/C(=N/OCC(=O)NC(C)C(=O)NC(CCSC)C(=O)O)CC[C@]4(C)C3CC[C@@]21C (stereo partly drawn)	44*	-9	0	16	5	10	·	·	·	UHRF1 DNA bind=4;MBD2 confirm=3
O=C(NC1CN2CCC1CC2)c1cc(-c2ccc(Cl)cc2)nc2ccccc12 (stereo not drawn)	-6	·	·	15	-9	-6	·	·	·
SMILES	MBD2 DNA inh	ATG4B inh	CSN deneddyl inh	rCAG RNA binder	UHRF1 binding	LEDGF integ inh	IN multimer act	TR-FRET interf	LEDGF integ conf	others
COc1cc2c(cc1O)[C@@H]1Cc3ccc(OC)c(O)c3CN1CC2	-2	0	4	4	6	38*	6	-20	44*
O=S(=O)(c1ccc2ccccc2c1)N1Cc2cc(Br)ccc2-n2nncc2C1	2	·	·	0	2	-1	·	·	·
Clc1cccc(N2Cc3cc(N4CCOCC4)ccc3-n3nncc3C2)c1	-4	·	-2	4	-1	6	·	·	·
CC(=O)N1Cc2cnnn2-c2ccccc2C1(C#N)Cc1ccccc1 (stereo not drawn)	29*	-4	4	-1	-1	-1	·	·	·	UHRF1 DNA bind=7;MBD2 confirm=5
C[C@H](NC(=O)OCc1ccccc1)[P+](=O)O	14*	·	·	3	-3	-1	·	·	·	UHRF1 DNA bind=7;MBD2 confirm=1
c1ccc(-c2cc(-c3ccccc3)[n+](-c3ccccc3)c(-c3ccccc3)c2)cc1	13*	10	-5	8	2	2	·	·	·	UHRF1 DNA bind=13;MBD2 confirm=40*
CCOC(=O)c1c(N)n(CCN2CCCCC2)c2nc3ccccc3nc12	-3	1	10	-3	-5	-2	·	·	·
CC1C2Cc3ccc(O)cc3C1(C)CCN2CC1CC1 (stereo not drawn)	0	·	·	3	0	-1	·	·	·
O=C(c1ccc(Cl)cc1)C1CCCN(Cc2ccc3ncccc3c2)C1 (stereo not drawn)	15*	-10	-8	-7	25*	-4	·	·	·	UHRF1 DNA bind=8;MBD2 confirm=2
O=[N+]([O-])c1ccc(N2CCOCC2)c2cccnc12	-2	5	-6	-1	14	0	·	·	·
CCCCSP1(=S)NCCCO1 (stereo not drawn)	38*	-5	3	3	-6	0	·	·	·	UHRF1 DNA bind=5;MBD2 confirm=1

Screening results deposited in PubChem by several laboratories.
